Compound activity deposited in PubChem by Johns Hopkins Ion Channel Center.
hERG rescue – hERG (human) protection from proarrhythmic block; AID 1511; Q12809; activation (rescue from dofetilide block), less the hit threshold, % at 10 µM; 310,000 tested, 0.51% active; CHO-hERG, FluxOR thallium flux, dofetilide IC70 present;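 active = activation above the mean of controls blocked by dofetilide plus 5 SD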;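 also: thallium influx through hERG after potassium depolarization seen as dye fluorescence rise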
KCNQ1 act – human KCNQ1 channel potentiation or activation; P51787; CHO-K1 KCNQ1, thallium flux FluxOR fluorescence; stronger effect = higher value; B-score at 10 µM; 310,000 tested, 0.35% active; AID 2648;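 active = fluorescence ratio B-score, a plate-corrected score, at least three library SD, with initial intensity B-score within 5 SD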
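Assay system: CHO-K1 cells stably expressing KCNQ1. Medium: assay buffer for compound exposure, DMSO matched across wells. Timing: 37 °C overnight plating, 90-min dark dye load, 20-min compound pretreatment. Signal: kinetic FluxOR fluorescence, 10 s baseline plus 110 s post-stimulus.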
KCNQ1 block – blocks the human KCNQ1 potassium channel; P51787; CHO-K1 KCNQ1, FluxOR thallium flux fluorescence; stronger effect = higher value; B-score at 10 µM; 310,000 tested, 1.3% active; AID 2642;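 active = compounds whose thallium flux B-score, printed positive for inhibition, exceeds three library SD while starting fluorescence stays within three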;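 also: channel opened by potassium depolarization with thallium stimulus after 20 min compound exposure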
KCNK3 inh – human KCNK3 channel inhibition, primary screen | CHO-KCNK3 thallium flux, FluxOR fluorescence; stronger effect = lower value | B-score at 10 µM | 340,000 tested, 0.84% active | AID 602410;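 active = B-score under library mean minus 4 SD, starting fluorescence ratio at most library mean plus 5 SD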;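 also: more negative B-score means stronger inhibition of thallium flux through KCNK3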
Target sequence (O14649 whole entry, looked up): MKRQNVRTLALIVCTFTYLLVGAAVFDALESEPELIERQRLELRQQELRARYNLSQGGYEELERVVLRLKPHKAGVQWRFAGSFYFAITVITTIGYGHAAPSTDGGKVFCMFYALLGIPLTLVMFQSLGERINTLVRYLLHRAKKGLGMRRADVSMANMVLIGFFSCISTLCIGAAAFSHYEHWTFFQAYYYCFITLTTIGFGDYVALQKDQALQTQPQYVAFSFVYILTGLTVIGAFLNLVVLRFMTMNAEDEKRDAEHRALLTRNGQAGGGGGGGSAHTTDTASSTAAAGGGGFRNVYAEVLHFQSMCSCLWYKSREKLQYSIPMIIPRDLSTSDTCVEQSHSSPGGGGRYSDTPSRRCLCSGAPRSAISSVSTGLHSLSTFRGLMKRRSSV
Kir21 inh – Kir2.1 (mouse) channel inhibition; P35561; HEK293-Kir2.1, FluxOR thallium flux fluorescence; stronger effect = lower value; B-score at 10 µM; 310,000 tested, 0.85% active; AID 1672;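 active = fluorescence ratio B-score at or below minus 3 SD of library scores, with starting-brightness B-score within 2 SD, cut at about -4.2 in these data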;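 also: channel flux triggered by added potassium and thallium sulfate stimulus; B-score of peak minus minimum fluorescence over baseline after thallium stimulus; more negative B-score means stronger Kir2.1 block with less thallium influx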
KCNK9 block – blocks the human KCNK9 two-pore domain potassium channel. Q9NPC2. HEK293 KCNK9, FluxOR thallium flux fluorescence; stronger effect = lower value. B-score at 10 µM. 310,000 tested, 1.2% active. AID 488922;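 active = ratio B-score over 3 SD below the library mean, with starting fluorescence within 5 SD of its mean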;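 also: negative B-score means less thallium flux so channel inhibition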
KCNK9 block conf – confirmation of human KCNK9 potassium channel inhibitors; shares compounds with KCNK9 block; HEK293 KCNK9 cells, FluxOR thallium flux fluorescence; inhibition, % at 10 µM; 4,900 tested, 43% active; AID 492992;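 active = thallium signal inhibited by more than 5 SD of the compound-free buffer control wells, on both duplicate plates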;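 also: 0% = assay buffer control wells without compound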
Kir2-1 spec – tests whether KCNK9 modulators also affect mouse Kir2.1. shares compounds with KCNK9 block. Kir2.1 cells, FluxOR thallium flux fluorescence. inhibition, % at 10 µM. 4,900 tested, 4% active;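 active = thallium signal drop more than 5 SD beyond the mean of the no-compound control wells, seen in both duplicate plates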;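 also: signal is fluorescence rise after thallium addition divided by baseline fluorescence; plate controls were assay buffer only for no effect and full block by chlorpromazine control for full effect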
HEK293 Tl ctr – non-induced cell nonspecific activity of KCNK9 modulators; shares compounds with KCNK9 block; non-induced KCNK9-HEK293, FluxOR thallium flux; inhibition, % at 10 µM; 4,900 tested, 40% active; AID 492997;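 active = thallium signal drop beyond 5 SD of the untreated control mean, on both duplicate plates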;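 also: plate controls were buffer only IC0 wells for no effect and SID17386958 at its maximal inhibitory level for full effect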
KCNK3 confirm – human KCNK3 channel inhibition, confirmation assay; shares compounds with KCNK3 inh; CHO-KCNK3 thallium flux, FluxOR fluorescence; 0% buffer, 100% carvedilol maximal block; ratio percent of control, % at 10 µM; 2,400 tested, 99% active; AID 651638;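 active = ratio percent of control, averaged over triplicates, above buffer control mean plus 5 SD, cut at about 64% in these data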;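 also: ratio is the fluorescence rise from min to max over baseline after thallium stimulus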
KCNK3 uninduced – activity in cells without induced KCNK3 expression | non-induced KCNK3 parental cells, FluxOR thallium flux; stronger effect = lower value | 2,400 tested, 40% active | shares compounds with KCNK3 inh | AID 651747 | thallium flux ratio (lower = more inhibition) at 10 µM;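 active = thallium flux ratio, averaged over three wells, more than 5 SD below the buffer control mean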;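 also: host cells are CHO cells without KCNK3 induction; ratio is peak minus trough fluorescence over baseline then normalized to buffer controls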
* marks the source's active call; other numbers are inactive results; i = inactive; . = not tested or not shown. A selection: hits, their analogues and other compounds. The true share with any hit is near 3.8%.

SMILES	hERG rescue	KCNQ1 act	KCNQ1 block	KCNK3 inh	Kir21 inh	KCNK9 block	KCNK9 block conf	Kir2-1 spec	HEK293 Tl ctr	KCNK3 confirm	KCNK3 uninduced
C#Cc1ccc([C@H]2C=C(C(=O)N3CCN(Cc4ccccc4)CC3)O[C@@H](OCc3ccc(CO)cc3)C2)cc1	-8.9	i	i	i	-0.74	i	i	i	i	.	.
COCCn1c(SCCOc2ccccc2)nc2ccccc2c1=O	-11.2	i	i	-9.03*	-2.28	-10.7*	37.5%*	i	46.5%*	114.3*	0.143*
C=CCN(c1ccccc1)S(=O)(=O)c1ccc2c(c1)NC(=O)C(C)S2 (centres undefined)	-2.4	i	i	i	-3.29	i	.	.	.	.	.
Clc1ccc(OCCSc2ncccn2)c2ccccc12	-16.4	i	i	i	-0.71	-8.41*	i	i	49.5%*	105.7*	i
O=C(NC1CCCCC1)c1cc2ccccc2cc1O	-13.2	i	i	-9.36*	0.14	-11.5*	25.5%*	i	i	106.7*	i
O=S(=O)(c1ccccc1)N1CCN(C/C=C/c2ccccc2)CC1	-2.8	i	i	i	1.53	i	i	i	i	.	.
CC(Cc1cccs1)NC(=O)Nc1ccc(Cl)c(Cl)c1 (centres undefined)	-12.1	i	i	-12.7*	-0.04	-15.8*	61.5%*	i	42.5%*	110.3*	0.158*
Fc1ccc(C(c2nnnn2C2CCCC2)N2CCc3ccccc32)cc1 (centres undefined)	-11.8	i	i	-9.31*	-0.24	-9.51*	37.5%*	i	46.5%*	107.3*	i
O=S(=O)(c1ccc(-c2ccccn2)s1)N1CCC2(CC1)OCCO2	-8.7	i	i	i	-0.38	i	.	.	.	.	.
Cc1ccc2c(c1)N(C(=O)CCC(=O)NCC(C)c1ccccc1)CC(C)O2 (centres undefined)	-13.4	i	i	i	-0.82	i	.	.	.	.	.
COc1ccc(OC)c2c1C(=O)C(Cl)=C(Cl)C2=O	-29.5	i	10*	-8.87*	-4.35*	-9.76*	58.0%*	41.0%*	87.0%*	150.7*	0.089*
Cc1ccc(C(C(=O)NCc2ccccc2)N(Cc2cccs2)C(=O)c2ccc3c(c2)OCCO3)cc1 (centres undefined)	-10.3	i	i	i	-0.12	i	.	.	.	.	.
Cc1sc(NC(=O)c2ccco2)c(CN2CCN(c3ccc(F)cc3)CC2)c1C	-11.0	i	i	-10.5*	-0.96	-14.8*	i	i	29.0%*	110.0*	0.153*
CC1=C(C(=O)OCc2ccccc2)C(c2ccccc2Cl)NC(=O)N1C (centres undefined)	-8.3	i	i	i	-3.43	i	.	.	.	.	.
Cc1ccc(/C(C#N)=C\c2ccc(N3CCOCC3)o2)cc1	-16.2	i	9*	-15.4*	-0.68	-12.2*	57.0%*	i	84.5%*	167.7*	0.0443*
CC(C)(C)n1nnnc1C(c1cccs1)N(Cc1ccccc1)Cc1cccnc1 (centres undefined)	-10.8	i	i	i	-0.17	-12.8*	66.0%*	i	54.5%*	117.7*	i
O=C(O)c1ccccc1C(=O)NCc1ccc2c(c1)OCO2	-6.0	i	i	i	0.73	i	.	.	.	.	.
O=C(NN=C1CCCC1)c1[nH]c2ccc(Br)cc2c1-c1ccccc1	-16.0	i	7*	i	0.44	-8.67*	i	i	i	90.7*	i
